In test [1] the test system is Candida dubliniensis. Description: Antimicrobial activity against Candida dubliniensis harboring MRR1 CM1 mutant gene by microdilution method. In kind it is functional. Summed up:
(§1)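 MRR1 alleles were expressed from the ADH1 promoter as single-copy integrations in C. albicans SC5314 mrr1Δ mutants, selected with nourseothricin. Broth microdilution was run in HR medium with NaHCO3 and 0.2 M phosphate buffer (pH 7.2), using serial twofold dilutions. Starting assay concentrations were fluconazole 200 μg/ml, cerulenin 50 μg/ml and brefeldin A 200 μg/ml.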

Test [2] deals with Candida albicans. Description: Antimicrobial activity against Candida albicans harboring MRR1 gene by microdilution method. The class given is functional. The procedure, abridged: as §1
Test [3] deals with Candida albicans. Description: Antimicrobial activity against Candida albicans harboring P683S mutation in MRR1F5 gene by microdilution method.
In test [4] the test system is Candida dubliniensis. Description: Antimicrobial activity against Candida dubliniensis harboring MRR1 CD57B mutant gene by microdilution method. The class given is functional. The procedure, abridged: as §1
The test system of test [5] is Candida albicans. Description: Antimicrobial activity against Candida albicans harboring MRR1 CD57A mutant gene by microdilution method.
Test [6] concerns Candida dubliniensis. Description: Antimicrobial activity against Candida dubliniensis harboring MRR1 CD57 mutant gene by microdilution method. The class given is functional. The procedure, abridged: as §1
Test [7] relates to Candida albicans. Description: Antimicrobial activity against wild-type Candida albicans SC5314 by microdilution method. In kind it is functional. Summed up:
(§2)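 Broth microdilution was run in HR medium with NaHCO3 and 0.2 M phosphate buffer (pH 7.2), using serial twofold dilutions. Starting assay concentrations were fluconazole 200 μg/ml, cerulenin 50 μg/ml and brefeldin A 200 μg/ml. Fluconazole stock was prepared in water; cerulenin and brefeldin A stocks were in DMSO. Strains were kept at −80°C and subcultured on YPD at 30°C.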

In test [8] the test system is Candida albicans. Description: Antimicrobial activity against Candida albicans harboring MRR1 CD51-2B mutant gene by microdilution method.
For test [9], the system named is Candida dubliniensis. Description: Antimicrobial activity against Candida dubliniensis harboring MRR1 CM2 mutant gene by microdilution method. In kind it is functional. Summed up:
as §1

The subject of test [10] is Candida albicans. Description: Antimicrobial activity against mrr1-deficient Candida albicans by microdilution method. The class given is functional. The procedure, abridged: as §2
Test [11] concerns Candida albicans. Description: Antimicrobial activity against Candida albicans harboring MRR1 CD51-2A mutant gene by microdilution method.

≈ marks a conversion by molar mass, not a printed value.

Regarding `C[C@H]1CCC/C=C/[C@@H]2C[C@H](O)C[C@H]2[C@H](O)/C=C/C(=O)O1` [BREFELDIN A], the MIC was determined as 1.56 µg/mL (≈ 5.56 µM) with Candida dubliniensis [1]; 1.56 µg/mL (≈ 5.56 µM) in the test with Candida albicans [2]; 25 µg/mL (≈ 89.2 µM) in the test with Candida albicans [3]; 12.5 µg/mL (≈ 44.6 µM) in the test on Candida dubliniensis [4]; 12.5 µg/mL (≈ 44.6 µM) in the test on Candida albicans [5]; 1.56 µg/mL (≈ 5.56 µM) against Candida dubliniensis [6]. The MIC in the test with Candida albicans [7] came out at 1.56 µg/mL (≈ 5.56 µM); in the test with Candida albicans [8], 3.13 µg/mL (≈ 11.2 µM); in the test with Candida dubliniensis [9], 12.5 µg/mL (≈ 44.6 µM); in the test on Candida albicans [10] it was 1.56 µg/mL (≈ 5.56 µM); in the test with Candida albicans [11], 12.5 µg/mL (≈ 44.6 µM).

Regarding `C/C=C/C/C=C/CCC(=O)[C@H]1O[C@H]1C(N)=O` [CERULENIN], the MIC is 0.2 µg/mL (≈ 0.896 µM) in the test with Candida dubliniensis [1]; 0.2 µg/mL (≈ 0.896 µM) against Candida albicans [2]; 6.25 µg/mL (≈ 28 µM) with Candida albicans [3]; 3.13 µg/mL (≈ 14 µM) against Candida dubliniensis [4]; 3.13 µg/mL (≈ 14 µM) against Candida albicans [5]; 0.2 µg/mL (≈ 0.896 µM) in the test with Candida dubliniensis [6]. In addition, the MIC in the test with Candida albicans [7] came out at 0.2 µg/mL (≈ 0.896 µM); against Candida albicans [8] it was 0.78 µg/mL (≈ 3.49 µM); in the test on Candida dubliniensis [9] it was 3.13 µg/mL (≈ 14 µM); in the test on Candida albicans [10], 0.2 µg/mL (≈ 0.896 µM); against Candida albicans [11], 3.13 µg/mL (≈ 14 µM).

In the case of `OC(Cn1cncn1)(Cn1cncn1)c1ccc(F)cc1F` [FLUCONAZOLE], the MIC against Candida dubliniensis [1] amounted to 0.1 µg/mL (≈ 0.327 µM); with Candida albicans [2], 0.1 µg/mL (≈ 0.327 µM); with Candida albicans [3], 3.13 µg/mL (≈ 10.2 µM); with Candida dubliniensis [4] it was 0.78 µg/mL (≈ 2.55 µM); with Candida albicans [5], 0.78 µg/mL (≈ 2.55 µM); in the test on Candida dubliniensis [6], 0.1 µg/mL (≈ 0.327 µM). Further, the MIC stood at 0.1 µg/mL (≈ 0.327 µM) in the test with Candida albicans [7]; 0.39 µg/mL (≈ 1.27 µM) in the test with Candida albicans [8]; 0.78 µg/mL (≈ 2.55 µM) in the test with Candida dubliniensis [9]; 0.1 µg/mL (≈ 0.327 µM) in the test on Candida albicans [10]; 0.78 µg/mL (≈ 2.55 µM) against Candida albicans [11].

The values are drawn from ChEMBL document CHEMBL1629560, “Gain-of-function mutations in the transcription factor MRR1 are responsible for overexpression of the MDR1 efflux pump in fluconazole-resistant Candida dubliniensis strains” (2008).
